In ChEMBL document CHEMBL1157841, “Stilbene analogs as inducers of apolipoprotein-I transcription” (Eur J Med Chem, 2010):

Assays:
[1] = test system: Caco-2; experiment: Induction of human ApoA-1 gene expression in human Caco-2 cells co-transfected with luc-beta-galactosidase after 48 hrs assessed as luciferase activity by luminometer relative to resveratrol; format: functional
Outline: (§1)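 Caco-2 cells stably carrying an ApoA-I promoter–luciferase reporter (co-transfected with pRSV-β-galactosidase as transfection control; selected in MEM with 20% calf serum and 0.5 mg/mL G418). Cells seeded, 24 h at 37 °C in 5% CO2, then starved 24 h in 0.5% FBS selection medium. Compounds added at 15 µM in 0.01% DMSO for 48 h. Cells lysed, luciferase read by luminometer and normalized to Bradford protein. Fold induction is taken against untreated cells and against resveratrol, which is run in each experiment.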

[2] = test system: Caco-2; experiment: Induction of human ApoA-1 gene expression in human Caco-2 cells co-transfected with luc-beta-galactosidase after 48 hrs assessed as luciferase activity by luminometer relative to control; format: functional; outline: as §1
[3] = test system: Caco-2; experiment: Cytotoxicity against human Caco-2 cells; format: cell-based
[4] = test system: Caco-2; experiment: Induction of human ApoA-1 gene expression in human Caco-2 cells co-transfected with luc-beta-galactosidase at 15 uM after 48 hrs assessed as luciferase activity by luminometer relative to control; format: functional; outline: as §1

SMILES | fold change (FC) [1] | fold change (FC) [2] | Activity [3] | fold change (FC) [4]
Oc1ccc(/C=C/c2ccc(O)cc2)cc1 [TRANS-4,4'-DIHYDROXYSTILBENE] | 1.6 | 5.1 |  | 
Oc1ccc(-c2nnc(-c3cccc(O)c3)o2)cc1 | 0.9 | 3.7 | Non-toxic | 
NC(=O)c1cc(/C=C/c2ccc(O)cc2)ccc1O | 0.7 | 2.7 |  | 
OCc1cccc(-c2nnc(-c3ccc(O)cc3)o2)c1 | 0.5 | 1.4 | Non-toxic | 
OCc1cc(O)ccc1/C=C/c1ccc(O)cc1 | 0.5 | 2 |  | 
O=C(Nc1ccc(O)cc1)c1ccccc1 | 0.6 | 1.7 |  | 
CN(C)C(=O)c1cc(O)ccc1/C=C/c1ccc(O)cc1 | 0.2 | 1.1 |  | 
COc1cc(O)ccc1/C=C/c1ccc(O)cc1 | 4.6 | 12.5 |  | 
Oc1ccc(/C=C/c2ccc(O)nc2)cc1 | 0.4 | 1.1 |  | 
O=S(=O)(Nc1ccc(O)cc1)c1ccc(O)cc1 | 0.4 | 1.3 |  | 
O=[N+]([O-])c1cc(O)ccc1/C=C/c1ccc(O)cc1 | 2.8 | 9.4 |  | 
Oc1cccc(-c2nnc(-c3ccccc3)o2)c1 | 0.6 | 2.2 | Non-toxic | 
O=C(Nc1ccc(O)cc1)c1ccc(O)cc1 | 0.7 | 1.9 |  | 
Oc1ccc(CCc2ccc(O)cc2)cc1 | 1 | 3.9 |  | 
Nc1cc(O)ccc1/C=C/c1ccc(O)cc1 | 0.9 | 3.2 |  | 
CS(=O)(=O)c1cc(O)ccc1/C=C/c1ccc(O)cc1 | 0.7 | 2 |  | 
CC(=O)Nc1cc(O)ccc1/C=C/c1ccc(O)cc1 | 0.3 | 0.9 |  | 
Oc1ccc(-c2nnc(-c3ccccc3)o2)cc1 | 0.5 | 1.9 | Non-toxic | 
O=C(Nc1ccccc1)c1ccc(O)cc1 | 0.5 | 1.7 |  | 
CCOC(=O)c1cc(/C=C/c2ccc(O)cc2)ccc1O | 0.4 | 1.1 |  | 
O=C(O)c1cc(/C=C/c2ccc(O)cc2)ccc1O | 0.4 | 1.2 |  | 
Oc1ccc(/N=N/c2ccc(O)cc2)cc1 | 1.3 | 3.4 |  | 
Oc1ccc(/C=C/c2cc(O)cc(O)c2)cc1 [RESVERATROL] |  |  |  | 2.6
